Data set [1] is described as follows: Aqueous solubility of the compound. Particulars: buffer. It is filed as physicochemical.
The test system of data set [2] is Caco-2. Kind of data set: Apparent permeability of the compound from apical to basolateral side in human Caco2 cells. It is filed as ADME, cell-based.
Data set [3] is described as follows: Inhibition of SOD1 mutant (unknown origin). More on the design: species or system Homo sapiens.
Data set [4] deals with Liver microsomes. Nature of the data set: Half life in human liver microsomes in presence of NADPH. The data set is classed as ADME, Microsome.
Data set [5] concerns Liver microsomes. Nature of the data set: Half life in human liver microsomes in absence of NADPH. It is filed as ADME, Microsome. Background: Liver microsomes are vesicles of endoplasmic reticulum, rich in cytochrome P450 enzymes.
Data set [6] concerns Caco-2. Kind of data set: Apparent permeability of the compound from basolateral to apical side in human Caco2 cells. The data set is classed as ADME, cell-based. (In general: Caco-2 monolayers are a common model of the intestinal barrier.)
Data set [7] has as its system Caco-2. Kind of data set: Efflux ratio of permeability from basolateral to apical side over apical to basolateral side in human Caco2 cells. The data set is classed as ADME, cell-based.
Data set [8] deals with Liver. Kind of data set: (§1) Half life in mouse liver microsomes in presence of NADPH. It is filed as ADME, Microsome. Conditions: microsomes.
Data set [9] has as its system Liver. Kind of data set: Half life in mouse liver microsomes in absence of NADPH. The data set is classed as ADME, Microsome.
The nature of data set [10]: Inhibition of SOD1 mutant -induced cytotoxicity in assessed as recovery of neuronal activity at 10 uM after 24 hrs by fluorescence assay in presence of proteosome inhibitor MG132 relative to control. More on the design: scale not given: the % may be the effect or the level left.
Data set [11] can be described thus: as §1. The data set is classed as ADME, Microsome. Particulars: liver microsomes.
The subject of another data set is PC-12. Kind of data set: Inhibition of SOD1 mutant -induced cytotoxicity in rat PC12 cells after 24 hrs by fluorescence assay in presence of proteosome inhibitor MG132. It is filed as cell-based. The essentials: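 PC12 cells expressing G93A SOD1 seeded at 15000 cells/well, held 24 h, then given compound in 12-point dose-response, top concentration 32 μM, halved at each step. After 24 h with compound, MG132 added (final 100 nM). Viability read 48 h later: cells washed twice with PBS, Calcein-AM 1 μM final for 20 min at room temperature, fluorescence intensity measured.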

Data set [12] can be described thus: Inhibition of SOD1 mutant -induced cytotoxicity in cortical neurons after 24 hrs by fluorescence assay in presence of proteosome inhibitor MG132.

The structures appear in SMILES notation. Activity calls are given as the source filed them. Some results are limits rather than exact numbers.

The Papp is a coefficient for how fast a substance crosses the barrier. In general, EC50 refers to the midpoint of the concentration-response curve. The half-life is the time needed for the level to fall by half in the phase considered.

Take `O=c1cc(CNc2cc(Cl)cc(Cl)c2)[nH][nH]1`: the solubility result in data set [1] is given as “>= 150 uM”. The Papp with Caco-2 [2] is 0.6 ×10⁻⁶ cm/s; in the data set with Caco-2 [6], 28.1 ×10⁻⁶ cm/s. This compound also registered a concentration for a half-maximal effect (EC50) in data set [3] of 780 nM. Besides, the t1/2 in the data set with Liver microsomes [4] is on record as 95 min; in the data set on Liver microsomes [5] it was > 180 min; in the data set with Liver [8] it was 30 min; in the data set on Liver [9], 100 min. Besides, the Ratio with Caco-2 [7] is on record as 47.1.
In turn, `O=c1cc(CN(Cc2ccccc2)c2cc(Cl)cc(Cl)c2)[nH][nH]1` returned an EC50 in data set [3] of 690 nM.
The compound `CCN(Cc1cc(=O)[nH][nH]1)c1cc(Cl)cc(Cl)c1` had a concentration for a half-maximal effect (EC50) in data set [3] of 350 nM.
On to `CN(Cc1cc(=O)n(C)[nH]1)c1cc(Cl)cc(Cl)c1`, for which the EC50 in [3] was determined as 750 nM.
`CN(Cc1cc(=O)[nH][nH]1)c1ccc(F)cc1`: in [3], the EC50 was 1400 nM.
Same read-out and setting: in the case of `CN(Cc1cc(=O)[nH][nH]1)c1ccccc1` it was 750 nM; in that of `O=c1cc(CN(c2cc(Cl)cc(Cl)c2)C2CC2)[nH][nH]1`, 530 nM.
As to `CN(Cc1cc(=O)[nH]n1C)c1cc(Cl)cc(Cl)c1`, the EC50 in [3] was > 32000 nM.
In the case of `CC(C)(C)N(Cc1cc(=O)[nH][nH]1)c1cc(Cl)cc(Cl)c1`, the midpoint of the response in [3], the EC50, lay at 1270 nM.
On to `CN(Cc1cc(=O)[nH][nH]1)c1cc(Cl)cc(Cl)c1`, for which the solubility result in data set [1] is reported as “>= 150 uM”. The Activity in data set [10] was determined as 100%. The Papp was 2.2 ×10⁻⁶ cm/s in the data set on Caco-2 [2] and 7.6 ×10⁻⁶ cm/s in the data set on Caco-2 [6]. In data set [3], this compound returned a half-maximal effective concentration (EC50) of 570 nM. Further, the t1/2 in the data set on Liver microsomes [4] is > 180 min; with Liver microsomes [5] it was > 180 min; in the data set with Liver [8], 25 min; in the data set with Liver [9] it was > 180 min. Further, the Ratio with Caco-2 [7] was 3.5.
`CN(Cc1cc(=O)[nH][nH]1)c1ccc(Br)cc1`: the EC50 in data set [3] came to 710 nM.
For `O=c1cc(CN(c2ccccc2)c2cc(Cl)cc(Cl)c2)[nH][nH]1`, in [3], the 50% effective concentration (EC50) was 1310 nM.
Same read-out and setting: in the case of `COc1cccc(N(C)Cc2cc(=O)[nH][nH]2)c1` it was 810 nM.
Take `CN(Cc1cc(=O)[nH][nH]1)c1cccc2ccccc12`: it took 310 nM to reach a half-maximal effect in data set [3] (EC50).
Take `CN(Cc1cc(=O)[nH][nH]1)c1cccc(Br)c1`: in data set [3], the EC50 was determined as 750 nM.
For the compound `CN(CCc1cc(=O)[nH][nH]1)c1cc(Cl)cc(Cl)c1`, the 50% effective concentration (EC50) in data set [3] worked out at 1190 nM.
The same measure, in the same setting: in the case of `Cc1c(CN(C)c2cc(Cl)cc(Cl)c2)n(C)n(C)c1=O` it was > 32000 nM; in that of `CN(Cc1cc(=O)[nH][nH]1)c1ccccc1Br`, 1200 nM.
As to `O=c1cc(COc2cc(Cl)cc(Cl)c2)[nH][nH]1`, the EC50 in data set [3] came to 400 nM. The figures for the t1/2 with Liver microsomes [5] and with Liver [9] were 173 min and 111 min, respectively. For the same compound, in data set [11], the half-life is 36 min.
As for `CN(Cc1cc(=O)[nH][nH]1)c1ccc(C#N)cc1`, a half-maximal response in [3] (EC50) required 1270 nM.
As for `CN(Cc1cc(=O)n(C)n1C)c1cc(Cl)cc(Cl)c1`, the EC50 in data set [3] is > 32000 nM.
In data set [3], `CN(Cc1cc(=O)[nH][nH]1)c1ccc2ccccc2c1` displayed a concentration giving a half-maximal response (EC50) of 830 nM.
For the compound `O=c1cc(CN2CCCc3ccccc32)[nH][nH]1`, the EC50 in data set [3] was 800 nM.
Take `C#CCN(Cc1cc(=O)[nH][nH]1)c1cc(Cl)cc(Cl)c1`: the response in data set [3] was half-maximal at 1020 nM (EC50).
In data set [3], `O=c1[nH][nH]c2c1CCN(c1cc(Cl)cc(Cl)c1)C2` came in with an EC50 of 650 nM.
The compound `Cn1[nH]c(COc2cc(Cl)cc(Cl)c2)cc1=O` yielded an EC50 in [3] of 670 nM.
As for `CN(Cc1cc(=O)[nH][nH]1)c1ccc(Cl)cc1`, in data set [3], the half-maximal effective concentration (EC50) was determined as 830 nM.
`CN(CCCc1cc(=O)[nH][nH]1)c1cc(Cl)cc(Cl)c1` came in with a concentration giving a half-maximal response (EC50) in data set [3] of 1450 nM. Moreover, in the data set on PC-12, the result was Active. Moreover, the result in [12] was inactive.
For `O=c1cc(CN2CCc3ccccc32)[nH][nH]1`, in data set [3], a half-maximal response (EC50) required 1060 nM.
On the same count and under the same terms, for `CC(C)N(Cc1cc(=O)[nH][nH]1)c1cc(Cl)cc(Cl)c1` the value was 610 nM.
Regarding `O=c1[nH][nH]c2c1CN(c1cc(Cl)cc(Cl)c1)CC2`, the EC50 in [3] stood at 1450 nM. In the data set with PC-12, the result was Active. Besides, in data set [12], the outcome was inactive.
`CN(Cc1cc(=O)[nH][nH]1)c1ccc(Cl)cc1Cl` returned an EC50 in data set [3] of 290 nM.
For the compound `CN1N=C(CN(C)c2cc(Cl)cc(Cl)c2)C(C)(C)C1=O`, in [3], the EC50 was > 32000 nM.
In data set [3], `CN(Cc1cc(=O)n(Cc2ccccc2)[nH]1)c1cc(Cl)cc(Cl)c1` displayed an EC50 of 490 nM.
Same read-out and setting: in the case of `CN(Cc1cc(=O)[nH][nH]1)c1ccc(Cl)c(Cl)c1` it was 420 nM.

For the origin of these results see ChEMBL document CHEMBL2321740, “Arylazanylpyrazolone derivatives as inhibitors of mutant superoxide dismutase 1 dependent protein aggregation for the treatment of amyotrophic lateral sclerosis” (J Med Chem, 2013).
